Data reported in ChEMBL document CHEMBL4699451, “Discovery of BIIB068: A Selective, Potent, Reversible Bruton's Tyrosine Kinase Inhibitor as an Orally Efficacious Agent for Autoimmune Diseases” (J Med Chem, 2020).

Assays:
[1] = Cmax in dog at 5 mg/kg, po; assay type: ADME, organism-based, Canis lupus familiaris; design: route oral, dose 5 mg/kg; conditions: in vivo
[2] = Kinetic solubility of compound at pH 6.8 by shake flask method; assay type: physicochemical; conditions: buffer, read-out: Kinetic_solubility
[3] = Clearance in Sprague-Dawley rat at 1 mg/kg, iv relative to hepatic blood flow; assay type: ADME, organism-based; conditions: in vivo
[4] = target: T1, Cytochrome P450 3A4 (Homo sapiens, UniProt P08684); test: Time-dependent inhibition of CYP3A4 in human liver microsomes using testosterone in presence of NADPH by LC-MS/MS analysis; assay type: ADME
T1 sequence (P08684 whole entry): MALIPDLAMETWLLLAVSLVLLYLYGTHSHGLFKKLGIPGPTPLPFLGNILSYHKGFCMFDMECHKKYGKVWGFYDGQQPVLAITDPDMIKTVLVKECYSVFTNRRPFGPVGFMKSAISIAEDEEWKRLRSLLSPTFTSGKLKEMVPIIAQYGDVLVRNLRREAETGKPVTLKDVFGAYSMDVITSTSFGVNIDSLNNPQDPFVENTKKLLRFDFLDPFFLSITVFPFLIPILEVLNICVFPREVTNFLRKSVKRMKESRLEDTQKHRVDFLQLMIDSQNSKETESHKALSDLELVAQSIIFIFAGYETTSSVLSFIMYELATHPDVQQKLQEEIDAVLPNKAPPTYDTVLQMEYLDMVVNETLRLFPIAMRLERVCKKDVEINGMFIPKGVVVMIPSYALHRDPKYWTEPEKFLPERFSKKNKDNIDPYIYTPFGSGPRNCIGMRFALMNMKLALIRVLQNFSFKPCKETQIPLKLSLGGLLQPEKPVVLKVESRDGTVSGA

[5] = target: T1, Cytochrome P450 3A4; test: Inhibition of CYP3A4 in human liver microsomes using testosterone as substrate measured after 15 mins in presence of NADPH by LC-MS/MS analysis; assay type: ADME
[6] = target: T1, Cytochrome P450 3A4; test: Inhibition of CYP3A4 in human liver microsomes using midazolam as substrate measured after 15 mins in presence of NADPH by LC-MS/MS analysis; assay type: ADME
[7] = target: T2, Tyrosine-protein kinase BTK (Mus musculus, UniProt P35991); test: Inhibition of BTK in DBA1 mouse whole blood assessed as reduction in BTK phosphorylation; assay type: tissue-based
T2 sequence (P35991 whole entry): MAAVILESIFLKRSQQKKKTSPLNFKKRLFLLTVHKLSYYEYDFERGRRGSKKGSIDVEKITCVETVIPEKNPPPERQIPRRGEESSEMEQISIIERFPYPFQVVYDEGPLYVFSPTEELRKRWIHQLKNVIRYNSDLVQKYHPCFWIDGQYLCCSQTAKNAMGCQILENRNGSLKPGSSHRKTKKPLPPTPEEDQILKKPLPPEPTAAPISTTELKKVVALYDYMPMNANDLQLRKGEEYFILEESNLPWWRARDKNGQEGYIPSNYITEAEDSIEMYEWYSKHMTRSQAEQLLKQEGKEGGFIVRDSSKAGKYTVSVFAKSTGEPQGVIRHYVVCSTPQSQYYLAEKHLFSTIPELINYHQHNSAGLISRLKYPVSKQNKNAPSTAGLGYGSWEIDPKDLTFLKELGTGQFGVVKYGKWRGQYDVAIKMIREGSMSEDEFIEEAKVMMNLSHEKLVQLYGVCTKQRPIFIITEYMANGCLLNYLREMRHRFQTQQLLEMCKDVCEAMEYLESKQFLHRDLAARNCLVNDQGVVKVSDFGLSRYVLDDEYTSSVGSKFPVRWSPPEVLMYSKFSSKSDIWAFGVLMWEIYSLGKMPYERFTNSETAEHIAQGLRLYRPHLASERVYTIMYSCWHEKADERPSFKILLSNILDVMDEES

[8] = Drug metabolism in human liver microsomes assessed as O-deisopropylation; assay type: ADME, Microsome
[9] = In vivo inhibition of BTK-dependent B cell activation in TI-2 antigen/ NP-Ficoll-induced DBA1 mouse immunized model assessed as reduction in anti-NP IgM antibody titer administered orally twice daily for 10 days measured post last dose by ELISA; assay type: functional, organism-based; conditions: DBA1, po, 240 h, dose mg/kg 1-50, time 10 day
[10] = Drug metabolism in human liver microsomes assessed as oxidation at pyrazole moiety; assay type: ADME, Microsome
[11] = Protein binding in human plasma assessed as unbound fraction at 2 uM by rapid equilibrium dialysis method; assay type: ADME, cell-free
How it was run: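 Unbound fraction in human plasma determined by rapid equilibrium dialysis at 2 µM compound.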

[12] = Toxicity in Sprague-Dawley rat assessed as effect on food consumption measured up to 13 weeks; conditions: in vivo, 2184 h
How it was run: (§1)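 GLP toxicity studies lasting up to 13 weeks, run in Sprague-Dawley rats and cynomolgus monkeys.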

[13] = Genotoxicity in Sprague-Dawley rat assessed as disruption of mitotic apparatus in bone marrow by micronucleus assay; assay type: toxicity
How it was run: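 In vivo micronucleus test in Sprague-Dawley rats; bone marrow scored for micronuclei, clastogenic activity and disruption of the mitotic apparatus.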

[14] = Stability in mouse plasma assessed as parent compound remaining after 6 hrs; assay type: ADME, cell-free; conditions: read-out: Stabilty
How it was run: (§2)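 Compound incubated in plasma for 6 hours, then percentage of parent compound remaining determined.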

[15] = Stability in cynomolgus monkey plasma assessed as parent compound remaining after 6 hrs; assay type: ADME, cell-free, Macaca fascicularis; conditions: read-out: Stabilty; how it was run: as §2
[16] = Kinetic solubility of compound at pH 1.5 by shake flask method; assay type: physicochemical; conditions: buffer, read-out: Kinetic_solubility
[17] = Toxicity in cynomolgus monkey assessed as effect on gross pathology measured up to 13 weeks; design: species or system Macaca fascicularis; conditions: in vivo, 2184 h; how it was run: as §1
[18] = Aqueous solubility of compound in simulated gastric fluid at pH 2 by HPLC method; assay type: physicochemical
[19] = AUC (infinity) in cynomolgus monkey at 100 mg/kg; assay type: ADME, organism-based, Macaca fascicularis; design: time infinity, dose 100 mg/kg; conditions: in vivo
How it was run: (§3)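 Sprague-Dawley rats and cynomolgus monkeys given compound daily in GLP toxicity studies lasting up to 13 weeks; daily AUCinf taken at the no-observed-adverse-effect dose level of each species.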

[20] = Toxicity in Sprague-Dawley rat measured up to 13 weeks; conditions: in vivo; how it was run: as §1
[21] = Protein binding in cynomolgus monkey plasma assessed as unbound fraction; assay type: ADME, cell-free, Macaca fascicularis
[22] = Toxicity in Sprague-Dawley rat assessed as change in body weight measured up to 13 weeks; conditions: in vivo, 2184 h; how it was run: as §1
[23] = Protein binding in dog plasma assessed as unbound fraction; assay type: ADME, cell-free, Canis lupus familiaris
[24] = Lipophilicity, log D of compound by UV-HPLC method; assay type: physicochemical
[25] = Stability in rat plasma assessed as parent compound remaining after 6 hrs; assay type: ADME, cell-free; conditions: read-out: Stabilty; how it was run: as §2
[26] = Volume of distribution at steady state in cynomolgus monkey at 1 mg/kg, iv; assay type: ADME, organism-based, Macaca fascicularis; conditions: in vivo, read-out: Vdss
How it was run: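 Intravenous dosing at 1 mg/kg; vehicle 70:30 PEG-400:H2O solution.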

[27] = Toxicity in Sprague-Dawley rat assessed as effect on organ weight measured up to 13 weeks; conditions: in vivo, 2184 h; how it was run: as §1
[28] = Toxicity in cynomolgus monkey assessed as histopathological changes measured up to 13 weeks; design: species or system Macaca fascicularis; conditions: in vivo, 2184 h; how it was run: as §1
[29] = AUC in rat at 5 mg/kg, po; assay type: ADME, organism-based; design: dose 5 mg/kg; conditions: in vivo
[30] = target: T2, Tyrosine-protein kinase BTK; test: In vivo inhibition of BTK in TI-2 antigen/ NP-Ficoll-induced DBA1 mouse immunized model assessed as reduction in BTK phosphorylation administered orally twice daily for 10 days measured post last dose; assay type: functional, organism-based
How it was run: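 Female DBA/1 mice, nine per arm, were immunized with 30 µg NP-Ficoll ip on day 0 and dosed PO twice daily for 10 days (1-50 mg/kg/dose) in 0.5% carboxymethylcellulose/0.1% Tween 80. On day 10, serum NP-specific IgM was measured by ELISA on NP-BSA plates (biotin anti-IgM, streptavidin-HRP, ABTS, 405 nm) and titer interpolated against a pooled positive serum standard, reported as reduction vs vehicle. Whole-blood pBTK was taken at pre-last dose and 1 and 4 h post final dose.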

[31] = Toxicity in Sprague-Dawley rat assessed as effect on clinical sign measured up to 13 weeks; conditions: in vivo, 2184 h; how it was run: as §1
[32] = AUC (infinity) in Sprague-Dawley rat at 50 mg/kg; assay type: ADME, organism-based; design: time infinity, dose 50 mg/kg; conditions: in vivo; how it was run: as §3
[33] = Oral bioavailability in dog at 5 mg/kg; assay type: ADME, organism-based, Canis lupus familiaris; conditions: in vivo
[34] = target: T3, Cytochrome P450 2B6 (Homo sapiens, UniProt P20813); test: Induction of CYP2B6 in human hepatocytes up to 50 uM; assay type: ADME, cell-based, Hepatocyte
T3 sequence (P20813 whole entry): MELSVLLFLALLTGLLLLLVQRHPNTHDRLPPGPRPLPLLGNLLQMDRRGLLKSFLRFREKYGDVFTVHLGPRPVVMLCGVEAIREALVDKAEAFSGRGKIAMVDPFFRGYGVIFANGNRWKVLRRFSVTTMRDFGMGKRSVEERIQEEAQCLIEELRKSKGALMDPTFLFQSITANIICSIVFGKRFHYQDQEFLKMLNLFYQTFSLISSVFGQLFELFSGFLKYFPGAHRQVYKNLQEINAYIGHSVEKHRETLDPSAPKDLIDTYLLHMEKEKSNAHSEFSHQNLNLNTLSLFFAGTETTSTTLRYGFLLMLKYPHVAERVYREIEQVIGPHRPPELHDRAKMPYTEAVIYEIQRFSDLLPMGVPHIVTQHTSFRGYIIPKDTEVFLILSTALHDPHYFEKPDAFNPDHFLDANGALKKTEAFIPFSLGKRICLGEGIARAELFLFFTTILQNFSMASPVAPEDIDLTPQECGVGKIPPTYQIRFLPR
How it was run: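 Sandwich-cultured human hepatocytes exposed at concentrations up to 50 μM; induction of CYP1A2, 2B6 and 3A4 assessed.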

`Cc1cc(-c2ccnc(Nc3cnn(C)c3)n2)ccc1CNC(=O)N1CC(OC(C)C)C1` showed a Cmax [1] of 652 ng/mL, a solubility kinetic [2] greater than 10 µg/mL and a CL [3] of 1%. It also gave a Ki [4] of 50 µM, an IC50 [5] greater than 25 µM and an IC50 [6] greater than 25 µM. The IC50 [7] was 0.17 µM, the Drug metabolism [8] was “Metabolite_Detected” and the ED50 [9] was 4.4 mg/kg. The Drug metabolism [10] was “Metabolite_Detected”, the fraction unbound at 2 µM [11] was 0.059 and the Activity [12] was “Non-Toxic”. For the same compound, the Activity [13] was “Non-Toxic”, the remaining at 6 h [14] was greater than 95% and the remaining at 6 h [15] was greater than 95%. The solubility kinetic [16] was greater than 50 µg/mL, the Activity [17] was “Non-Toxic” and the solubility [18] was greater than 100 µg/mL. The AUC(0-inf) [19] was 129 µg·h/mL, the NOAEL at 2184 h [20] was 50 mg/kg/day and the fraction unbound [21] was 0.0362. The Activity [22] was “Non-Toxic”, the fraction unbound [23] was 0.113 and the logD [24] was 2.32. For the same compound, the remaining at 6 h [25] was greater than 95%, the Vd [26] was 0.7 L/kg and the Activity [27] was “Non-Toxic”. The Activity [28] was “Non-Toxic”, the AUC [29] was 11.9 µg·h/mL and the IC50 [30] was 0.13 µM. For the same compound, the Activity [31] was “Non-Toxic”, the AUC(0-inf) [32] was 376 µg·h/mL and the bioavailability [33] was 26%. The Activity [34] was “Not Active”.
